Results as given in ChEMBL document CHEMBL4190404, “Synthesis and characterization of amino acid substituted sunitinib analogues for the treatment of AML” (Bioorg Med Chem Lett, 2018).
Values after ≈ are worked out from the molar mass of the structure shown.

Key:
[1] = Aqueous solubility in pH 7.4 phosphate buffer at 120 uM after 24 hrs by HPLC method; format: physicochemical
[2] = Aqueous solubility in pH 5.5 phosphate buffer at 120 uM after 24 hrs by HPLC method; format: physicochemical; settings: for solubility at 24 h, 120 µM: phosphate buffer, pH 5.5
[3] = test system: Receptor-type tyrosine-protein kinase FLT3 (Homo sapiens), P36888 [UNDEFINED MUTATION]; experiment: Inhibition of FLT3 ITD mutant (unknown origin) using TAMRA-Src- tide as substrate at 12.5 uM after 1 hr by fluorescence polarization assay relative to control
Chain of Receptor-type tyrosine-protein kinase FLT3 (Homo sapiens), P36888 [UNDEFINED MUTATION] (P36888 whole entry, looked up, stated change not applied): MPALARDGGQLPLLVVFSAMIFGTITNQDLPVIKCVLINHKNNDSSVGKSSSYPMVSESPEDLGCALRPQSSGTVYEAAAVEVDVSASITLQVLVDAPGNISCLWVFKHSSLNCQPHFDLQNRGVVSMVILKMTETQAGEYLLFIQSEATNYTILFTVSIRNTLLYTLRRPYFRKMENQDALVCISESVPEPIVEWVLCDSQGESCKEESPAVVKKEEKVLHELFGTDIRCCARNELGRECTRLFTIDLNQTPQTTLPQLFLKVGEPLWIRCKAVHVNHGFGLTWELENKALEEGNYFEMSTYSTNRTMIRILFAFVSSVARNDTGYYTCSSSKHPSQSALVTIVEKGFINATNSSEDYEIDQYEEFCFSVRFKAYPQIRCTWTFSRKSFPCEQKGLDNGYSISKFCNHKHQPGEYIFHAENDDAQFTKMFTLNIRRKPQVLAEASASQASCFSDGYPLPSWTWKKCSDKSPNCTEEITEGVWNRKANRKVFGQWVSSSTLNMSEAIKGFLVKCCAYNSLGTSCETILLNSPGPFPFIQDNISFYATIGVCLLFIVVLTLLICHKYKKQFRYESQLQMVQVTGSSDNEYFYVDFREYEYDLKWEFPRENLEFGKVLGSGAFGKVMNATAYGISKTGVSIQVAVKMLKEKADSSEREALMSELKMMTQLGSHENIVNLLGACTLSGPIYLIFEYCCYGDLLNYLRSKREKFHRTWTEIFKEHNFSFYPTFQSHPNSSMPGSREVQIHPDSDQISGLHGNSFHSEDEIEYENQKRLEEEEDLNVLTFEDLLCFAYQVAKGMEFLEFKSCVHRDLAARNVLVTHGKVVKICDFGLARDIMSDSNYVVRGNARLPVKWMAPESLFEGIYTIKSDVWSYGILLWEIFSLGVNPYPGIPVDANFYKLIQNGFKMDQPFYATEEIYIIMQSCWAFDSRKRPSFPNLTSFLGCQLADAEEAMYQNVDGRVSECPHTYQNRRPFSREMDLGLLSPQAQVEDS
How it was run: (§1)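 FLT3-ITD kinase inhibition by fluorescence polarization IMAP assay; each compound tested at 12.5 and 1.25 μM; percent inhibition, average of two parallel measurements.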

[4] = test system: Receptor-type tyrosine-protein kinase FLT3 (Homo sapiens), P36888 [UNDEFINED MUTATION]; experiment: Inhibition of FLT3 ITD mutant (unknown origin) using TAMRA-Src- tide as substrate at 1.25 uM after 1 hr by fluorescence polarization assay relative to control; how it was run: as §1
[5] = test system: MV4-11; experiment: Antiproliferative activity against human MV4-11 cells after 72 hrs by Celltiter-Glo luminescent cell viability assay; format: functional, cell-based; settings: MV4-11, 72 h
How it was run: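 MV4-11 leukaemia cells, 72 h proliferation assay, luminescence read-out; IC50 determined from concentration–response.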

[6] = Lipophilicity, chromatographic hydrophobicity index of the compound at pH 7.4 by HPLC method; format: physicochemical; settings: buffer
How it was run: (§2)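 RP-HPLC with buffer/acetonitrile gradient elution; CHI profile at starting pH 10.5, 7.4, 5.5 and 1.2; values given as average of the compound group.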

[7] = Lipophilicity, chromatographic hydrophobicity index of the compound at pH 5.5 by HPLC method; format: physicochemical; settings: buffer; how it was run: as §2
[8] = Lipophilicity, chromatographic hydrophobicity index of the compound at pH 1.2 by HPLC method; format: physicochemical; settings: buffer; how it was run: as §2
[9] = buffer, pH 10.5
[10] = Dissociation constant, pKa of the compound at 25 to 50 uM by UV spectroscopy; format: physicochemical
How it was run: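 Carboxyl pKa by automated UV/pH titration with MeOH as co-solvent.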

[11] = Apparent partition coefficient, log P of the compound in n-octanol/aqueous mixture at pH 7.4 after 1 hr by shake flask method; format: physicochemical
[12] = n-Octanol-buffer distribution coefficient, log D of the compound at pH 7.4 after 1 hr by shake flask method; format: physicochemical
[13] = n-Octanol-buffer distribution coefficient, log D of the compound at pH 5.5 after 1 hr by shake flask method; format: physicochemical

Compound: COC(=O)CC[C@H](NC(=O)c1ccc2c(c1)/C(=C/c1[nH]c(C)c(C(=O)N[C@@H](Cc3ccccc3)C(=O)OC)c1C)C(=O)N2)C(=O)OC
- solubility at 24 h, 120 µM [1]: < 1 µM
- solubility at 24 h, 120 µM [2]: < 1 µM
- inhibition [3]: 79.4%
- inhibition [4]: 19.9%
- IC50 [5]: 17.7 µM
- CHI [6]: 79
- CHI [7]: 79
- CHI [8]: 79
- CHI [9]: 79

Compound: COC(=O)[C@@H](Cc1ccccc1)NC(=O)c1ccc2c(c1)/C(=C/c1[nH]c(C)c(C(=O)N[C@@H](Cc3ccccc3)C(=O)O)c1C)C(=O)N2
- inhibition [3]: > 100%
- inhibition [4]: 74.2%
- pKa at up to 50 µM [10]: 3
- logD at 1 h [11]: 5.68
- logD at 1 h [12]: 1.28
- logD at 1 h [13]: 3.18
- IC50 [5]: 13 µM

Compound: COC(=O)CC[C@@H](NC(=O)c1ccc2c(c1)/C(=C/c1[nH]c(C)c(C(=O)O)c1C)C(=O)N2)C(=O)OC
- inhibition [3]: 12.1%
- inhibition [4]: 80.6%
- pKa at up to 50 µM [10]: 5.47

Compound: COC(=O)[C@H](Cc1ccccc1)NC(=O)c1ccc2c(c1)/C(=C/c1[nH]c(C)c(C(=O)N[C@@H](Cc3ccccc3)C(=O)O)c1C)C(=O)N2
- solubility at 24 h, 120 µM [1]: 70 µM (≈ 44.4 µg/mL)
- solubility at 24 h, 120 µM [2]: 30 µM (≈ 19 µg/mL)
- inhibition [3]: > 100%
- inhibition [4]: 58.6%
- IC50 [5]: 24.3 µM
- CHI [6]: 59
- CHI [7]: 60
- CHI [8]: 80
- CHI [9]: 57

Compound: CCOC(=O)c1c(C)[nH]c(/C=C2\C(=O)Nc3ccc(C(=O)N[C@@H](Cc4ccccc4)C(=O)OC)cc32)c1C
- solubility at 24 h, 120 µM [1]: < 1 µM
- solubility at 24 h, 120 µM [2]: < 1 µM
- inhibition [3]: 74.2%
- inhibition [4]: 25%
- IC50 [5]: 10.6 µM
- CHI [6]: 98
- CHI [7]: 98
- CHI [8]: 99
- CHI [9]: 100

Compound: COC(=O)c1ccc2c(c1)/C(=C/c1[nH]c(C)c(C(=O)N[C@@H](Cc3ccccc3)C(=O)O)c1C)C(=O)N2
- solubility at 24 h, 120 µM [1]: ≥ 120 µM
- solubility at 24 h, 120 µM [2]: < 5 µM
- inhibition [3]: > 100%
- inhibition [4]: 90.9%
- pKa at up to 50 µM [10]: 3
- logD at 1 h [11]: 4.73
- logD at 1 h [12]: 0.33
- logD at 1 h [13]: 2.23
- IC50 [5]: 2.2 µM
- CHI [6]: 53
- CHI [7]: 54
- CHI [8]: 76
- CHI [9]: 51

Compound: Cc1[nH]c(/C=C2\C(=O)Nc3ccccc32)c(C)c1CCC(=O)O [ORANTINIB]
- solubility at 24 h, 120 µM [1]: ≥ 120 µM
- solubility ([2]; buffer, pH 5.5, 24 h, 120 µM): 5 µM (≈ 1.55 µg/mL)
- inhibition [3]: > 100%
- inhibition [4]: 76.7%
- pKa at up to 50 µM [10]: 4.1
- logD at 1 h [11]: 4.6
- logD at 1 h [12]: 1.3
- logD at 1 h [13]: 3.18
- IC50 [5]: 3.9 µM
- CHI [6]: 47
- CHI [7]: 59
- CHI [8]: 75
- CHI [9]: 42

Compound: COC(=O)[C@H](Cc1ccccc1)NC(=O)c1ccc2c(c1)/C(=C/c1[nH]c(C)c(C(=O)N[C@@H](Cc3ccccc3)C(=O)OC)c1C)C(=O)N2
- solubility at 24 h, 120 µM [1]: < 1 µM
- solubility at 24 h, 120 µM [2]: < 1 µM
- inhibition [3]: 92.3%
- inhibition [4]: 28.9%
- IC50 [5]: 10.9 µM
- CHI [6]: 90
- CHI [7]: 91
- CHI [8]: 92
- CHI [9]: 91

Compound: Cc1[nH]c(/C=C2\C(=O)Nc3ccc(C(=O)N[C@H](Cc4ccccc4)C(=O)O)cc32)c(C)c1C(=O)N[C@@H](Cc1ccccc1)C(=O)O
- inhibition [3]: > 100%
- inhibition [4]: 74.2%
- pKa at up to 50 µM [10]: 3
- logD at 1 h [11]: 5.62
- logD at 1 h [12]: -3.18
- logD at 1 h [13]: 0.62

Compound: COC(=O)CC[C@H](NC(=O)c1c(C)[nH]c(/C=C2\C(=O)Nc3ccc(C(=O)N[C@@H](Cc4ccccc4)C(=O)OC)cc32)c1C)C(=O)OC
- solubility at 24 h, 120 µM [1]: < 1 µM
- solubility at 24 h, 120 µM [2]: < 1 µM
- inhibition [3]: 91%
- inhibition [4]: 57.3%
- IC50 [5]: 11.9 µM
- CHI [6]: 78
- CHI [7]: 79
- CHI [8]: 78
- CHI [9]: 77

Compound: COC(=O)[C@H](Cc1ccccc1)NC(=O)c1c(C)[nH]c(/C=C2\C(=O)Nc3ccc(C(=O)O)cc32)c1C
- solubility at 24 h, 120 µM [1]: 100 µM (≈ 48.8 µg/mL)
- solubility at 24 h, 120 µM [2]: < 5 µM
- inhibition [3]: 98.7%
- inhibition [4]: 85.8%
- pKa at up to 50 µM [10]: 4.61
- logD at 1 h [11]: 4.32
- logD at 1 h [12]: 1.53
- logD at 1 h [13]: 3.38
- CHI [6]: 52
- CHI [7]: 59
- CHI [8]: 73
- CHI [9]: 49

Compound: COC(=O)CC[C@H](NC(=O)c1c(C)[nH]c(/C=C2\C(=O)Nc3ccc(C(=O)N[C@H](Cc4ccccc4)C(=O)O)cc32)c1C)C(=O)OC
- inhibition [3]: > 100%
- inhibition [4]: 74.2%
- pKa at up to 50 µM [10]: 3.01
- logD at 1 h [11]: 4.07
- logD at 1 h [12]: -0.32
- logD at 1 h [13]: 1.58

Compound: COC(=O)CC[C@H](NC(=O)c1ccc2c(c1)/C(=C/c1[nH]c(C)c(C(=O)N[C@@H](Cc3ccccc3)C(=O)O)c1C)C(=O)N2)C(=O)OC
- solubility at 24 h, 120 µM [1]: 100 µM (≈ 63.1 µg/mL)
- solubility at 24 h, 120 µM [2]: 30 µM (≈ 18.9 µg/mL)
- inhibition [3]: > 100%
- inhibition [4]: 58.7%
- pKa at up to 50 µM [10]: 3.04
- logD at 1 h [11]: 3.62
- logD at 1 h [12]: -0.74
- logD at 1 h [13]: 1.16
- CHI [6]: 49
- CHI [7]: 50
- CHI [8]: 67
- CHI [9]: 46

Compound: COC(=O)c1ccc2c(c1)/C(=C/c1[nH]c(C)c(C(=O)N[C@@H](Cc3ccccc3)C(=O)OC)c1C)C(=O)N2
- solubility at 24 h, 120 µM [1]: < 5 µM
- solubility at 24 h, 120 µM [2]: < 1 µM
- inhibition [3]: 79.3%
- inhibition [4]: 45.7%
- IC50 [5]: 0.5 µM
- CHI [6]: 88
- CHI [7]: 89
- CHI [8]: 89
- CHI [9]: 89

Compound: COC(=O)CC[C@H](NC(=O)c1ccc2c(c1)/C(=C/c1[nH]c(C)c(C(=O)N[C@@H](CCC(=O)OC)C(=O)OC)c1C)C(=O)N2)C(=O)OC
- solubility at 24 h, 120 µM [1]: < 5 µM
- solubility at 24 h, 120 µM [2]: < 5 µM
- inhibition [3]: 80.5%
- inhibition [4]: 41.9%
- CHI [6]: 65
- CHI [7]: 65
- CHI [8]: 65
- CHI [9]: 65

Compound: Cc1[nH]c(/C=C2\C(=O)Nc3ccc(C(=O)N[C@@H](Cc4ccccc4)C(=O)O)cc32)c(C)c1C(=O)O
- solubility at 24 h, 120 µM [1]: ≥ 120 µM
- solubility at 24 h, 120 µM [2]: < 5 µM
- inhibition [3]: > 100%
- inhibition [4]: 97.4%
- CHI [6]: 32
- CHI [7]: 41
- CHI [8]: 63
- CHI [9]: 24

Compound: COC(=O)CC[C@H](NC(=O)c1c(C)[nH]c(/C=C2\C(=O)Nc3ccc(C(=O)OC)cc32)c1C)C(=O)OC
- solubility at 24 h, 120 µM [1]: < 5 µM
- solubility at 24 h, 120 µM [2]: < 5 µM
- inhibition [3]: 92.2%
- inhibition [4]: 87%
- IC50 [5]: 0.08 µM
- CHI [6]: 73
- CHI [7]: 73
- CHI [8]: 73
- CHI [9]: 73

Compound: COC(=O)[C@H](Cc1ccccc1)NC(=O)c1c(C)[nH]c(/C=C2\C(=O)Nc3ccc(C(=O)N[C@@H](Cc4ccccc4)C(=O)O)cc32)c1C
- solubility at 24 h, 120 µM [1]: 50 µM (≈ 31.7 µg/mL)
- solubility at 24 h, 120 µM [2]: 20 µM (≈ 12.7 µg/mL)
- inhibition [3]: > 100%
- inhibition [4]: 94.8%
- CHI [6]: 60
- CHI [7]: 60
- CHI [8]: 81
- CHI [9]: 58

Compound: COC(=O)CC[C@@H](NC(=O)c1ccc2c(c1)/C(=C/c1[nH]c(C)c(C(=O)N[C@H](CCC(=O)OC)C(=O)OC)c1C)C(=O)N2)C(=O)OC
- inhibition [3]: 75.4%
- inhibition [4]: 62.5%
- logD at 1 h [11]: 3.36
- logD at 1 h [12]: 3.36
- logD at 1 h [13]: 3.36

Compound: COC(=O)[C@H](Cc1ccccc1)NC(=O)c1ccc2c(c1)/C(=C/c1[nH]c(C)c(C(=O)O)c1C)C(=O)N2
- solubility at 24 h, 120 µM [1]: 20 µM (≈ 9.75 µg/mL)
- solubility at 24 h, 120 µM [2]: < 1 µM
- inhibition [3]: 71.6%
- inhibition [4]: 69%
- IC50 [5]: 3.7 µM
- CHI [6]: 56
- CHI [7]: 68
- CHI [8]: 73
- CHI [9]: 47

Compound: Cc1[nH]c(/C=C2\C(=O)Nc3ccc(C(=O)O)cc32)c(C)c1C(=O)N[C@@H](Cc1ccccc1)C(=O)O
- solubility at 24 h, 120 µM [1]: ≥ 120 µM
- solubility at 24 h, 120 µM [2]: 110 µM (≈ 52.1 µg/mL)
- inhibition [3]: > 100%
- inhibition [4]: 100%
- CHI [6]: 29
- CHI [7]: 35
- CHI [8]: 61
- CHI [9]: 24
